In ChEMBL document CHEMBL4828740, “Discovery of Quinoxaline-Based P1-P3 Macrocyclic NS3/4A Protease Inhibitors with Potent Activity against Drug-Resistant Hepatitis C Virus Variants” (J Med Chem, 2021):

What follows are molecules tested on Hepatitis C virus (assay: Antiviral activity against HCV genotype 1b harboring D168A mutant infected in human Huh7 cells incubated for 96 hrs by luciferase assay). Details: subtype 1b, Huh-7, 96 h.
Assay type: functional, organism-based, Hepacivirus hominis
In short: (§1)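 Con1 (GT-1b) luciferase reporter replicon carrying the H77 (GT-1a) NS3 protease region, with the mutation introduced by megaprimer site-directed mutagenesis. Cured Huh7 cells were grown in DMEM with 10% heat-inactivated FBS and 0.1 mM non-essential amino acids, electroporated with replicon RNA transcripts, and kept with serially diluted inhibitor. EC50 was taken directly from the inhibition curves.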
In the case of `COc1ccc2nc(O[C@@H]3C[C@H]4C(=O)N[C@]5(C(=O)NS(=O)(=O)C6(C)CC6)C[C@H]5/C=C/CCCCC[C@H](NC(=O)OCC5(C)CC5)C(=O)N4C3)c(C(F)(F)F)nc2c1`, the EC50 is reported as 8.3 nM. In the case of `COc1ccc2nc(O[C@@H]3C[C@H]4C(=O)N[C@]5(C(=O)NS(=O)(=O)C6(C)CC6)C[C@H]5/C=C/CCCCC[C@H](NC(=O)OCC(C)(C)C)C(=O)N4C3)c(C(F)(F)F)nc2c1`, the EC50 is reported as 14 nM. `COc1ccc2nc(C)c(O[C@@H]3C[C@H]4C(=O)N[C@]5(C(=O)NS(=O)(=O)C6(C)CC6)C[C@H]5/C=C/CCCCC[C@H](NC(=O)OCC5(C)CC5)C(=O)N4C3)nc2c1` showed an EC50 of 3.8 nM. Molecule `CCC1(OC(=O)N[C@H]2CCCCC/C=C/[C@@H]3C[C@@]3(C(=O)NS(=O)(=O)C3(C)CC3)NC(=O)[C@@H]3C[C@@H](Oc4nc5cc(OC)ccc5nc4C)CN3C2=O)CCCC1` has an EC50 of 4.7 nM. Molecule `COc1ccc2nc(C)c(O[C@@H]3C[C@H]4C(=O)N[C@]5(C(=O)NS(=O)(=O)C6(C)CC6)C[C@H]5/C=C/CCCCC[C@H](NC(=O)OC5(C)CCC5)C(=O)N4C3)nc2c1` has an EC50 of 3.4 nM. With `COc1ccc2nc(O[C@@H]3C[C@H]4C(=O)N[C@]5(C(=O)NS(=O)(=O)C6(C)CC6)C[C@H]5/C=C/CCCCC[C@H](NC(=O)OCC5(C(F)(F)F)CC5)C(=O)N4C3)c(C(F)(F)F)nc2c1` the EC50 was 4.6 nM. Work on `COc1ccc2nc(C)c(O[C@@H]3C[C@H]4C(=O)N[C@]5(C(=O)NS(=O)(=O)C6(C)CC6)C[C@H]5/C=C/CCCCC[C@H](NC(=O)OC5CCCC5)C(=O)N4C3)nc2c1` yielded an EC50 of 1.9 nM. In the case of `COc1ccc2nc(O[C@@H]3C[C@H]4C(=O)N[C@]5(C(=O)NS(=O)(=O)C6(C)CC6)C[C@H]5/C=C/CCCCC[C@H](NC(=O)O[C@H](C)C(C)C)C(=O)N4C3)c(C(F)(F)F)nc2c1`, the EC50 is reported as 6.3 nM.

The molecules below were run against T1, Hepatitis C virus serine protease, NS3/NS4A (Hepatitis C virus, UniProt A3EZI9+D2K2A8) (assay: Inhibition of HCV GT-3a NS3/4a protease using Ac-DE-D(Edans)-EE-Abu-c-[COO]-AS-K(Dabcy1)-NH2 preincubated for 1 hr followed by substrate addition). Details: not given.
Assay type: protein-complex assay, Hepatitis C virus subtype 3a
With `COc1ccc2nc(C)c(O[C@@H]3C[C@H]4C(=O)N[C@]5(C(=O)NS(=O)(=O)C6(C)CC6)C[C@H]5/C=C/CCCCC[C@H](NC(=O)OC5CCCC5)C(=O)N4C3)nc2c1` the Ki was 120 nM.

The molecules below were run against T1, Hepatitis C virus serine protease, NS3/NS4A (assay: Inhibition of HCV GT-1a NS3/4a protease using Ac-DE-D(Edans)-EE-Abu-c-[COO]-AS-K(Dabcy1)-NH2 preincubated for 1 hr followed by substrate addition). Details: not given.
Assay type: protein complex, Hepatitis C virus subtype 1a
`COc1ccc2nc(O[C@@H]3C[C@H]4C(=O)N[C@]5(C(=O)NS(=O)(=O)C6(C)CC6)C[C@H]5/C=C/CCCCC[C@H](NC(=O)OCC5(C)CC5)C(=O)N4C3)c(C(F)(F)F)nc2c1` showed a Ki of 2.9 nM. For `COc1ccc2nc(O[C@@H]3C[C@H]4C(=O)N[C@]5(C(=O)NS(=O)(=O)C6(C)CC6)C[C@H]5/C=C/CCCCC[C@H](NC(=O)OCC(C)(C)C)C(=O)N4C3)c(C(F)(F)F)nc2c1`, the Ki was 2.9 nM. Molecule `COc1ccc2nc(C)c(O[C@@H]3C[C@H]4C(=O)N[C@]5(C(=O)NS(=O)(=O)C6(C)CC6)C[C@H]5/C=C/CCCCC[C@H](NC(=O)OCC5(C)CC5)C(=O)N4C3)nc2c1` has a Ki of 0.7 nM. With `CCC1(OC(=O)N[C@H]2CCCCC/C=C/[C@@H]3C[C@@]3(C(=O)NS(=O)(=O)C3(C)CC3)NC(=O)[C@@H]3C[C@@H](Oc4nc5cc(OC)ccc5nc4C)CN3C2=O)CCCC1` the Ki was 1.3 nM. Work on `COc1ccc2nc(C)c(O[C@@H]3C[C@H]4C(=O)N[C@]5(C(=O)NS(=O)(=O)C6(C)CC6)C[C@H]5/C=C/CCCCC[C@H](NC(=O)OC5(C)CCC5)C(=O)N4C3)nc2c1` yielded a Ki of 1.4 nM. `COc1ccc2nc(O[C@@H]3C[C@H]4C(=O)N[C@]5(C(=O)NS(=O)(=O)C6(C)CC6)C[C@H]5/C=C/CCCCC[C@H](NC(=O)OCC5(C(F)(F)F)CC5)C(=O)N4C3)c(C(F)(F)F)nc2c1` gave a Ki of 3.5 nM. `COc1ccc2nc(C)c(O[C@@H]3C[C@H]4C(=O)N[C@]5(C(=O)NS(=O)(=O)C6(C)CC6)C[C@H]5/C=C/CCCCC[C@H](NC(=O)OC5CCCC5)C(=O)N4C3)nc2c1` showed a Ki of 1.1 nM. With `COc1ccc2nc(O[C@@H]3C[C@H]4C(=O)N[C@]5(C(=O)NS(=O)(=O)C6(C)CC6)C[C@H]5/C=C/CCCCC[C@H](NC(=O)O[C@H](C)C(C)C)C(=O)N4C3)c(C(F)(F)F)nc2c1` the Ki was 3 nM.

Each molecule was assayed on Hepatitis C virus (assay: Antiviral activity against HCV genotype 1b infected in human Huh7 cells incubated for 96 hrs by luciferase assay). Details: Huh-7, 96 h.
Assay type: functional, organism-based, Hepacivirus hominis
In short: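 Con1 (GT-1b) luciferase reporter replicon carrying the H77 (GT-1a) NS3 protease region, either WT or with A156T or D168A introduced by megaprimer mutagenesis. Cured Huh7 cells grown in DMEM with 10% heat-inactivated FBS and 0.1 mM non-essential amino acids. Cells electroporated with replicon RNA and kept with serially diluted inhibitor.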
`COc1ccc2nc(O[C@@H]3C[C@H]4C(=O)N[C@]5(C(=O)NS(=O)(=O)C6(C)CC6)C[C@H]5/C=C/CCCCC[C@H](NC(=O)OCC5(C)CC5)C(=O)N4C3)c(C(F)(F)F)nc2c1` showed an EC50 of 5.7 nM. Work on `COc1ccc2nc(O[C@@H]3C[C@H]4C(=O)N[C@]5(C(=O)NS(=O)(=O)C6(C)CC6)C[C@H]5/C=C/CCCCC[C@H](NC(=O)OCC(C)(C)C)C(=O)N4C3)c(C(F)(F)F)nc2c1` yielded an EC50 of 4.9 nM. Work on `COc1ccc2nc(C)c(O[C@@H]3C[C@H]4C(=O)N[C@]5(C(=O)NS(=O)(=O)C6(C)CC6)C[C@H]5/C=C/CCCCC[C@H](NC(=O)OCC5(C)CC5)C(=O)N4C3)nc2c1` yielded an EC50 of 0.8 nM. For `CCC1(OC(=O)N[C@H]2CCCCC/C=C/[C@@H]3C[C@@]3(C(=O)NS(=O)(=O)C3(C)CC3)NC(=O)[C@@H]3C[C@@H](Oc4nc5cc(OC)ccc5nc4C)CN3C2=O)CCCC1`, the EC50 was 1.6 nM. For `COc1ccc2nc(C)c(O[C@@H]3C[C@H]4C(=O)N[C@]5(C(=O)NS(=O)(=O)C6(C)CC6)C[C@H]5/C=C/CCCCC[C@H](NC(=O)OC5(C)CCC5)C(=O)N4C3)nc2c1`, the EC50 was 0.5 nM. In the case of `COc1ccc2nc(O[C@@H]3C[C@H]4C(=O)N[C@]5(C(=O)NS(=O)(=O)C6(C)CC6)C[C@H]5/C=C/CCCCC[C@H](NC(=O)OCC5(C(F)(F)F)CC5)C(=O)N4C3)c(C(F)(F)F)nc2c1`, the EC50 is reported as 1.2 nM. `COc1ccc2nc(C)c(O[C@@H]3C[C@H]4C(=O)N[C@]5(C(=O)NS(=O)(=O)C6(C)CC6)C[C@H]5/C=C/CCCCC[C@H](NC(=O)OC5CCCC5)C(=O)N4C3)nc2c1` showed an EC50 of 0.1 nM. `COc1ccc2nc(O[C@@H]3C[C@H]4C(=O)N[C@]5(C(=O)NS(=O)(=O)C6(C)CC6)C[C@H]5/C=C/CCCCC[C@H](NC(=O)O[C@H](C)C(C)C)C(=O)N4C3)c(C(F)(F)F)nc2c1` was tested, and the EC50 was 2.1 nM.

The molecules below were run on Hepatitis C virus (assay: Antiviral activity against HCV genotype 1b harboring A156T mutant infected in human Huh7 cells incubated for 96 hrs by luciferase assay). Details: subtype 1b, Huh-7, 96 h.
Assay type: functional, organism-based, Hepacivirus hominis
In short: as §1
For `COc1ccc2nc(O[C@@H]3C[C@H]4C(=O)N[C@]5(C(=O)NS(=O)(=O)C6(C)CC6)C[C@H]5/C=C/CCCCC[C@H](NC(=O)OCC5(C)CC5)C(=O)N4C3)c(C(F)(F)F)nc2c1`, the EC50 was 41 nM. Molecule `COc1ccc2nc(O[C@@H]3C[C@H]4C(=O)N[C@]5(C(=O)NS(=O)(=O)C6(C)CC6)C[C@H]5/C=C/CCCCC[C@H](NC(=O)OCC(C)(C)C)C(=O)N4C3)c(C(F)(F)F)nc2c1` has an EC50 of 158 nM. For `COc1ccc2nc(C)c(O[C@@H]3C[C@H]4C(=O)N[C@]5(C(=O)NS(=O)(=O)C6(C)CC6)C[C@H]5/C=C/CCCCC[C@H](NC(=O)OCC5(C)CC5)C(=O)N4C3)nc2c1`, the EC50 was 8.5 nM. In the case of `CCC1(OC(=O)N[C@H]2CCCCC/C=C/[C@@H]3C[C@@]3(C(=O)NS(=O)(=O)C3(C)CC3)NC(=O)[C@@H]3C[C@@H](Oc4nc5cc(OC)ccc5nc4C)CN3C2=O)CCCC1`, the EC50 is reported as 8.3 nM. `COc1ccc2nc(C)c(O[C@@H]3C[C@H]4C(=O)N[C@]5(C(=O)NS(=O)(=O)C6(C)CC6)C[C@H]5/C=C/CCCCC[C@H](NC(=O)OC5(C)CCC5)C(=O)N4C3)nc2c1` was tested, and the EC50 was 4.2 nM. `COc1ccc2nc(O[C@@H]3C[C@H]4C(=O)N[C@]5(C(=O)NS(=O)(=O)C6(C)CC6)C[C@H]5/C=C/CCCCC[C@H](NC(=O)OCC5(C(F)(F)F)CC5)C(=O)N4C3)c(C(F)(F)F)nc2c1` showed an EC50 of 43 nM. Work on `COc1ccc2nc(O[C@@H]3C[C@H]4C(=O)N[C@]5(C(=O)NS(=O)(=O)C6(C)CC6)C[C@H]5/C=C/CCCCC[C@H](NC(=O)O[C@H](C)C(C)C)C(=O)N4C3)c(C(F)(F)F)nc2c1` yielded an EC50 of 45 nM.
